# Where two headings read alike, the source gives them in different places.
# Assays:
# [1] = tested on: Normal Cell Lines (Wi38, WS1, NHDF); test: MTT colorimetric assay, mean over three normal cell lines; format: cell-based; settings: read-out: IC50 In Vitro Growth Inhibitory Values, Normal Cell Lines, Mean ± SEM
# [2] = tested on: cancer versus normal cell lines; test: In vitro therapeutic ratio, cancer versus normal cell lines; format: cell-based
# Method in brief: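 MTT colorimetric growth assay on human cancer and normal cell lines. Cells were plated for 24 h at 10,000 to 40,000 cells/mL, depending on cell type, then cultured 72 h with or without test compound. Formazan from mitochondrial MTT reduction was read at 570 nm (reference 630 nm), in sextuplicate. The ratio compares MTT growth-inhibitory IC50 between normal and cancer cells.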
# [3] = tested on: OE21 esophageal cancer cells; test: MTT colorimetric assay, in vitro growth inhibition; format: cell-based, human
# [4] = tested on: A549 non-small-cell-lung cancer (NSCLC) cells; test: MTT colorimetric assay, in vitro growth inhibition; format: cell-based, human
# [5] = tested on: U373 glioblastoma (GBM) cells; test: MTT colorimetric assay, in vitro growth inhibition; format: cell-based, human; settings: 72 h
# [6] = tested on: Hs683 anaplastic oligodendroglioma cells; test: MTT colorimetric assay, in vitro growth inhibition; format: cell-based, human
# B16F10 melanoma cells = test: MTT colorimetric assay, in vitro growth inhibition; format: cell-based, mouse
# SKMEL-28 melanoma cells = test: MTT colorimetric assay, in vitro growth inhibition; format: cell-based, human
# U373 GBM cells [7] = test: Actin cytoskeleton organization by computer-assisted fluorescence microscopy; format: cell-based, human; settings: 5 μM for 6 hrs
# U373 GBM cells [8] = test: Flow cytometry, annexin V / propidium iodide staining; format: cell-based, human; settings: 72 hrs
# A549 NSCLC cells [9] = test: Soft-agar colony formation, anchorage-independent culture; format: cell-based, human; settings: between 0.5 (p < 0.05) and 5 (p < 0.01) μM, 38 days
# healthy mice = test: Chronic maximal tolerated dose in healthy mice; format: in vivo, mouse; settings: i.v. 5, 10, 20, 40 and 80 mg/kg once a day during 5 consecutive days; 28 days
# A549 NSCLC cells [10] = test: Quantitative videomicroscopy: cell growth; format: cell-based, human; settings: 5 μM, 72 h
# CYP3A4 = settings: cited from earlier work
# U373 GBM cells [11] = test: Quantitative videomicroscopy: cell growth; format: cell-based, human; settings: 5 μM, 72 h
# [12] = tested on: Cancer Cell Lines (A549, OE21, Hs683, U373, SKMEL, B16F10); test: MTT colorimetric assay, mean over six cancer cell lines; format: cell-based; settings: read-out: IC50 In Vitro Growth Inhibitory Values, Cancer Cell Lines, Mean ± SEM
# [13] = tested on: MCF-7 breast cancer cells; test: Flow cytometry, annexin V / propidium iodide staining; format: cell-based, human; settings: 1 μM for 72 hrs, positive control
# [14] = tested on: glioma cells, which display resistance to proapoptotic stimuli; settings: 1 μM; cited from earlier work
# [15] = read-out: In Vitro IC50 Growth Inhibitory Values, OE21, MTT, 72 h, concentrations of up to 10 μM
# [16] = read-out: In Vitro IC50 Growth Inhibitory Values, A549, MTT, 72 h, concentrations of up to 10 μM
# [17] = read-out: In Vitro IC50 Growth Inhibitory Values, U373, MTT, concentrations of up to 10 μM
# [18] = read-out: In Vitro IC50 Growth Inhibitory Values, Hs683, MTT, 72 h, concentrations of up to 10 μM
# [19] = read-out: In Vitro IC50 Growth Inhibitory Values, B16F10, MTT, 72 h, concentrations of up to 10 μM
# [20] = read-out: In Vitro IC50 Growth Inhibitory Values, SKMEL, MTT, 72 h, concentrations of up to 10 μM
structure (smiles),measurement,setting,value
"COC1=C[C@@H]2CCN3Cc4cc5c(cc4[C@@H]([C@H]23)[C@@H]1O)OCO5 [compound 22, (1S,3aS,12bS,12cS)-1-ol-2-methoxy-3a,4,5,7,12b,12c-hexahydro-1H-[1,3]Dioxolo[4,5-j]pyrrolo[3,2,1-de]phenanthridine]",IC50,[1],> 99.2 µM
same,Therapeutic ratio,[2]; MTT IC50,> 13
"O[C@H]1[C@H]2c3cc4c(cc3CN3CCC(=C[C@@H]1Cl)[C@H]23)OCO4 [compound 6, (1S,2S,12bS,12cS)-1-ol-2-Chloro-2,4,5,7,12b,12c-hexahydro-1H-[1,3]Dioxolo[4,5-j]pyrrolo[3,2,1-de]phenanthridine]",IC50,[1],> 72.7 µM
same,Therapeutic ratio,[2]; MTT IC50,> 11
"CC(=O)O[C@H]1[C@H]2c3cc4c(cc3CN3CC[C@H](C[C@@H]1OC(C)=O)[C@H]23)OCO4 [compound 9, (1S,2S,3aR,12bS,12cR)-1,2-Diol-2,3,3a,4,5,7,12b,12c-octahydro-1H-[1,3]dioxolo[4,5-j]pyrrolo[3,2,1-de]phenanthridine diacetate]",IC50,[3]; [15],> 10 µM
same,IC50,[4]; [16],> 10 µM
same,IC50,[5]; [17],> 10 µM
same,IC50,[6]; [18],> 10 µM
same,IC50,B16F10 melanoma cells; [19],> 10 µM
same,IC50,SKMEL-28 melanoma cells; [20],> 10 µM
"O[C@H]1[C@H]2c3cc4c(cc3CN3CCC(=C[C@@H]1O)[C@H]23)OCO4 [compound 1, (1S,2S,12bS,12cS)-1,2-Diol,2,4,5,7,12b,12c-hexahydro-1H-[1,3]dioxolo[4,5-j]pyrrolo[3,2,1-de]phenanthridine]",levels of polymerized actin,U373 GBM cells [7],markedly increased the levels of polymerized actin
same,pro-apoptotic effects (AV+ cells),U373 GBM cells [8]; 5 μM or 50 μM,did not induce pro-apoptotic effects
same,non-apoptotic cell death (AV-/PI+ cells),U373 GBM cells [8]; 50 μM,induced non-apoptotic cell death
same,colony formation on soft agar,A549 NSCLC cells [9],significantly impairs colony formation
same,IC50,[1],> 100 µM
same,"toxicity (body weight, death)",healthy mice,no gross toxicity
same,in vitro growth inhibitory activity based on global growth rate (GGR),A549 NSCLC cells [10],marked in vitro growth inhibitory activity
same,CYP3A4 inhibitory activity,CYP3A4,no CYP3A4 inhibitory activity
same,in vitro growth inhibitory activity based on global growth rate (GGR),U373 GBM cells [11],marked in vitro growth inhibitory activity
same,Therapeutic ratio,[2]; MTT IC50,> 15
same,Therapeutic ratio,"[2]; MTT IC50, listed as Lycorine",at least 15
same,Therapeutic ratio,"[2]; MTT IC50, listed as lycorine",15
"CC(=O)O[C@H]1C=C2CCN3Cc4cc5c(cc4[C@H]([C@@H]1O)[C@@H]23)OCO5 [compound 5, (1S,2S,12bS,12cS)-1,2-Diol-2,4,5,7,12b,12c-hexahydro-1H-[1,3]dioxolo[4,5-j]pyrrolo[3,2,1-de]phenanthridine-2-acetate]",IC50,"[3]; Homo sapiens, OE21, 72 h, read-out: IC50 In Vitro Growth Inhibitory Values",77.4 ± 3.1 µM
same,IC50,"[4]; Homo sapiens, A549, 72 h, read-out: IC50 In Vitro Growth Inhibitory Values",47.6 ± 2.3 µM
same,IC50,"[5]; Homo sapiens, U373 MG, read-out: IC50 In Vitro Growth Inhibitory Values",63.1 ± 4.1 µM
same,IC50,"[6]; Homo sapiens, Hs 683, 72 h, read-out: IC50 In Vitro Growth Inhibitory Values",43 ± 2 µM
same,IC50,"B16F10 melanoma cells; Mus musculus, B16-F10, 72 h, read-out: IC50 In Vitro Growth Inhibitory Values",37.1 ± 2.8 µM
same,IC50,[1],> 96.2 µM
same,IC50,[12],59.3 ± 8.2 µM
same,Therapeutic ratio,[2]; MTT IC50,> 2
"CC(=O)O[C@H]1[C@H]2c3cc4c(cc3CN3CCC(=C[C@@H]1OC(C)=O)[C@H]23)OCO4 [compound 3, (1S,2S,12bS,12cS)-1,2-Diol-2,4,5,7,12b,12c-hexahydro-1H-[1,3]dioxolo[4,5-j]pyrrolo[3,2,1-de]phenanthridine-1,2-diacetate]",IC50,SKMEL-28 melanoma cells; [20],> 10 µM
"c1cc2c3c(c1)-c1cc4c(cc1CN3CC2)OCO4 [compound 20, 4,5-dihydro-7H-[1,3]Dioxolo[4,5-j]pyrrolo[3,2,1-de]phenanthridine]",IC50,"SKMEL-28 melanoma cells; Homo sapiens, SK-MEL-28, 72 h, read-out: IC50 In Vitro Growth Inhibitory Values",20.9 ± 1.2 µM
same,IC50,[12],11.6 ± 3.4 µM
same,Therapeutic ratio,[2]; MTT IC50,2
"CC(=O)O[C@H]1[C@H]2c3cc4c(cc3CN3CC[C@@H](C[C@@H]1OC(C)=O)[C@H]23)OCO4 [compound 11, (1α,2β,12β)-1,2-Diol-9,10-[methylenebis(oxy)]-galanthan-diacetate]",IC50,[3]; [15],> 10 µM
same,IC50,[4]; [16],> 10 µM
same,IC50,[5]; [17],> 10 µM
same,IC50,[6]; [18],> 10 µM
same,IC50,B16F10 melanoma cells; [19],> 10 µM
same,IC50,SKMEL-28 melanoma cells; [20],> 10 µM
"COc1cc2c(cc1O)[C@@H]1[C@H](O)[C@@H](O)C=C3CCN(C2)[C@H]31 [compound 18, (1S,2S,11bS,11cS)-1,2,10-triol-2,4,5,7,11b,11c-hexahydro-9-methoxy-1H-pyrrolo[3,2,1-de]phenanthridine]",IC50,[1],63.3 ± 7.3 µM
same,IC50,[12],9 ± 1.3 µM
same,Therapeutic ratio,[2]; MTT IC50,7
O=C1N[C@@H]2C(=C[C@H](O)[C@@H](O)[C@H]2O)c2cc3c(c(O)c21)OCO3 [narciclasine],pro-apoptotic effects (AV/PI staining),[13],induced significant pro-apoptotic effects
same,CYP3A4 inhibitory activity,CYP3A4,does
same,apoptosis induction,[14],unable to induce apoptosis
"C1=C2CCN3Cc4cc5c(cc4[C@H]([C@@H]4O[C@H]14)[C@@H]23)OCO5 [compound 14, (1α,2α)-3,12-didehydro-1,2-epoxy-9,10-[methylenebis(oxy)]-galanthan]",IC50,[1]; mean of three normal cell lines,24.9 ± 8.2 µM
same,IC50,[12]; mean of six cancer cell lines,5.3 ± 1.2 µM
same,Therapeutic ratio,[2]; MTT IC50,5
